We go through 1 compound from ChEMBL document CHEMBL3526048, “In vitro metabolism of rivoglitazone, a novel peroxisome proliferator-activated receptor γ agonist, in rat, monkey, and human liver microsomes and freshly isolated hepatocytes” (Drug Metab Dispos, 2011).

In series [1] the target is T1, UDP-glucuronosyltransferase 1A3 (Homo sapiens, UniProt P35503).
T1 sequence (P35503 whole entry): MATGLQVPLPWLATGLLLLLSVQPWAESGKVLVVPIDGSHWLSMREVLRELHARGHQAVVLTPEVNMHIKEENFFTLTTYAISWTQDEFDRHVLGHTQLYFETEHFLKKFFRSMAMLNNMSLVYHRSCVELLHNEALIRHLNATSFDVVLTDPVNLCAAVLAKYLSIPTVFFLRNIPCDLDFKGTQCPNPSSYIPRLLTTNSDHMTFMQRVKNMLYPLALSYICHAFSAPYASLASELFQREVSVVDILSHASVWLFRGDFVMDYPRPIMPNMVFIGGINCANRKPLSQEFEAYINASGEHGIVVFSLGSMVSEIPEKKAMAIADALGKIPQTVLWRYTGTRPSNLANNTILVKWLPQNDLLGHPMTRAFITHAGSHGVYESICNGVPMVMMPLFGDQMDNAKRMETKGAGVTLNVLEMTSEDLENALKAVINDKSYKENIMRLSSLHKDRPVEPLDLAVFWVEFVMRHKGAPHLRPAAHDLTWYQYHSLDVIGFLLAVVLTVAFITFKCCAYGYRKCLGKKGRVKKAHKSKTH
As to the kind of experiment: Activity of human UGT1A3 expressed in microsomes isolated from baculovirus infected insect cell assessed as enzyme-mediated 3-(4-((6-methoxy-1-methyl-1H-benzo[d]imidazol-2-yl)methoxy)phenyl)-2-(methylthio)propanamide formation at 20 uM after 4 hrs by radio-HPLC/LC-MS/MS analysis in presence of NADPH-generating system/SAM in presence of UDPGA and UDPGA/SAM. In kind it is ADME.

For a further series, the target named is Cytochrome P450 3A4 (Homo sapiens, UniProt P08684). As to the kind of experiment: Activity of human CYP3A4 expressed in microsomes isolated from baculovirus infected insect cell assessed as enzyme-mediated 2-((4-((2,4-dioxothiazolidin-5-yl)methyl)phenoxy)methyl)-1-methyl-1H-benzo[d]imidazol-6-yl hydrogen sulfate formation at 20 uM after 2 hrs by radio-HPLC/LC-MS/MS analysis. In kind it is ADME. The gist of the method:
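Baculovirus-insect-cell microsomes expressing the human CYP (1 mg/ml protein) were incubated with [14C]rivoglitazone (20 μM) in 50 mM potassium phosphate (pH 7.4) or 100 mM Tris-HCl (pH 7.5) with an NADPH-generating system (2 mM NADP+, 20 mM glucose 6-phosphate, 2 units/ml G6PDH, 10 mM MgCl2) for 2 h at 37°C. Insect-cell control supersomes served as the control. Reactions were stopped with acetonitrile, and the concentrated supernatants were analysed by radio-HPLC, LC-MS and LC-MS/MS.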

Series [2] in a line: Drug metabolism in human hepatocytes assessed as formation of 3-(4-((6-methoxy-1-methyl-1H-benzo[d]imidazol-2-yl)methoxy)phenyl)-2-(methylsulfinyl)propanamide at 30 uM after 3 hrs by radio-HPLC/LC-MS/MS analysis in presence of NADPH-generating system/SAM. Type of series: ADME, cell-based, Hepatocyte.
In series [3] the target is T2, UDP-glucuronosyltransferase 1A6 (Homo sapiens, UniProt P19224).
T2 sequence (P19224 whole entry): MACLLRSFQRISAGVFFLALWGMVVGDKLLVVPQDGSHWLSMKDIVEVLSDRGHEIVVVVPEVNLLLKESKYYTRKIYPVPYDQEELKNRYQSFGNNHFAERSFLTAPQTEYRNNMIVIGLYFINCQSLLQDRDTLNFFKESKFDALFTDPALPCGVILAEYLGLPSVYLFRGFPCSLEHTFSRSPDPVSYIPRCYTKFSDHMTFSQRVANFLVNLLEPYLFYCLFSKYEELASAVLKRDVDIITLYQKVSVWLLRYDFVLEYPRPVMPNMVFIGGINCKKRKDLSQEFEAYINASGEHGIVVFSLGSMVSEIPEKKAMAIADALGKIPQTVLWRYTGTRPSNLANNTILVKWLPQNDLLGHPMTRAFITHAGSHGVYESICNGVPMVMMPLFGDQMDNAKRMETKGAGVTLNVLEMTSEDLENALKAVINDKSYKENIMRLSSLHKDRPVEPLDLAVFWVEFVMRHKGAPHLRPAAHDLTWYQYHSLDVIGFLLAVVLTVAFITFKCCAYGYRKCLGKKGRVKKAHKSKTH
As to the kind of experiment: Activity of human UGT1A6 expressed in microsomes isolated from baculovirus infected insect cell assessed as enzyme-mediated 2-mercapto-3-(4-((6-methoxy-1-methyl-1H-benzo[d]imidazol-2-yl)methoxy)phenyl)propanoic acid formation at 20 uM after 4 hrs by radio-HPLC/LC-MS/MS analysis in presence of UDPGA. Type of series: ADME.

The nature of series [4]: Drug metabolism in human hepatocytes assessed as formation of 2-((4-((2,4-dioxothiazolidin-5-yl)methyl)phenoxy)methyl)-1-methyl-1H-benzo[d]imidazol-6-yl hydrogen sulfate at 30 uM after 3 hrs by radio-HPLC/LC-MS/MS analysis. In kind it is ADME, cell-based, Hepatocyte.
The target of the next series is T3, Cytochrome P450 2C8 (Homo sapiens, UniProt P10632).
T3 sequence (P10632 whole entry): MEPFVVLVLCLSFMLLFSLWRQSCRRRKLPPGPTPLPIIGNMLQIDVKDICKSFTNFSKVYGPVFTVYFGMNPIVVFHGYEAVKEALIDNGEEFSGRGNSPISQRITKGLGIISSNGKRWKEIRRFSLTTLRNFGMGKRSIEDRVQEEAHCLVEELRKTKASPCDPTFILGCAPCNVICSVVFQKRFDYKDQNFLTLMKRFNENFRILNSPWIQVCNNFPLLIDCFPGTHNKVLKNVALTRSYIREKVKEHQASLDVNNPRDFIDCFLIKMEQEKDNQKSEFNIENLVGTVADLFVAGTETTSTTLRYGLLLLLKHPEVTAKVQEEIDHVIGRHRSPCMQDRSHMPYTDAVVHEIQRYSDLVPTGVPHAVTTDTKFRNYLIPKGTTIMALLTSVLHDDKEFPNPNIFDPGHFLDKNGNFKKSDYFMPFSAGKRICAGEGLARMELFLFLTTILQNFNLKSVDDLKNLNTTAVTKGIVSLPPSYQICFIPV
As to the kind of experiment: Activity of human CYP2C8 expressed in microsomes isolated from baculovirus infected insect cell assessed as enzyme-mediated 3-(4-((6-methoxy-1-methyl-1H-benzo[d]imidazol-2-yl)methoxy)phenyl)-2-(methylsulfinyl)propanamide formation at 20 uM after 2 hrs by radio-HPLC/LC-MS/MS analysis in presence of NADPH-generating system/SAM. Type of series: ADME.

Each structure is given as a SMILES string.

Chain of Cytochrome P450 3A4 (P08684 whole entry): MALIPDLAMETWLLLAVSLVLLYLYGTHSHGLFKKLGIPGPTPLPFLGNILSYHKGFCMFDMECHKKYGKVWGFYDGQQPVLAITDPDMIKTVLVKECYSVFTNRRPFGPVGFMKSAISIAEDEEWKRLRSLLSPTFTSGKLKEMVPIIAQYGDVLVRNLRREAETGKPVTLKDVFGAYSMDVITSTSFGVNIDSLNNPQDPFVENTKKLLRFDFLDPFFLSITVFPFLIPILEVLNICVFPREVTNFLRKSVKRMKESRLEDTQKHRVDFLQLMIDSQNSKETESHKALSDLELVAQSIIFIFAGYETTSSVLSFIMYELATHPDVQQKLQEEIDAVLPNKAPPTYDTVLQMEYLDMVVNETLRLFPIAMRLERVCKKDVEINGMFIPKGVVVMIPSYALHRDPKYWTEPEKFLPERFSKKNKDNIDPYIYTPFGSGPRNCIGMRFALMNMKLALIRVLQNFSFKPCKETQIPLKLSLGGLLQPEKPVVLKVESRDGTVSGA

On to `COc1ccc2nc(COc3ccc(C[14CH]4SC(=O)NC4=O)cc3)n(C)c2c1.Cl` (racemic), for which the Drug metabolism entry in series [1] was “metabolite_not_detected”; at Cytochrome P450 3A4 it was “metabolite_not_detected”; in series [2], “metabolite_detected”; in series [3], “metabolite_not_detected”; in series [4] it was “metabolite_detected”; on Cytochrome P450 2C8, “metabolite_not_detected”.
